From ChEMBL document CHEMBL4196006, “Aryl thiosemicarbazones for the treatment of trypanosomatidic infections” (Eur J Med Chem, 2018) come the findings set out here.

Series [1] concerns Trypanosoma brucei. The series can be described thus: Antitrypanosomal activity against Trypanosoma brucei Lister 427 bloodstream form assessed as parasite growth inhibition at 50 uM after 72 hrs by SYBR Green assay relative to control. Type of series: functional. The settings on record: for inhibition of growth at 50 µM: Lister 427, 72 h, read-out: GI.
The subject of another series is Leishmania infantum. The series can be described thus: Antileishmanial activity against Leishmania infantum amastigote form assessed as parasite growth inhibition at 50 uM after 72 hrs by steady-Glo reagent based assay relative to control. The class given is functional. The settings on record: read-out: GI. A digest of the protocol: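 Intramacrophage L. infantum amastigotes in THP-1-derived macrophages, tested at 50 μM or in dose-response. Plates held 72 h at 37 °C, 5% CO2. Medium was replaced by PBS, macrophages lysed, and parasites read by Steady-Glo luminescence. High-content imaging gave host cell number, infection ratio (infected/total cells) and parasites per infected cell. Values are means of at least two independent experiments.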

Another series concerns Trypanosoma cruzi. In words: Antitrypanosomal activity against Trypanosoma cruzi amastigote form infected in human U2OS cells assessed as parasite growth inhibition at 50 uM after 72 hrs relative to control. The class given is functional. The settings on record: for inhibition of growth at 50 µM: read-out: GI. A digest of the protocol: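 U2OS monolayers grown for 24 h, then infected with tissue-derived trypomastigotes of T. cruzi Y strain. Compounds were added 24 h after infection at 50 μM (single-point) or in dose-response, with 72 h exposure. Plates were fixed, stained and analysed by high-content imaging; activity was normalized to infected and non-infected controls. Means of at least two experiments; benznidazole as reference.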

In series [2] the test system is Trypanosoma brucei. The series can be described thus: Antitrypanosomal activity against Trypanosoma brucei Lister 427 bloodstream form at 10 uM after 72 hrs by resazurin dye-based assay relative to control. The class given is functional.
For series [3], the system named is Trypanosoma brucei. The series can be described thus: Potentiation of methotrexate-induced antitrypanosomal activity against Trypanosoma brucei Lister 427 bloodstream form at 10 uM after 72 hrs by resazurin dye-based assay relative to control. Type of series: functional.
In a further series the target is T1, CYP1A2 (Homo sapiens, UniProt P05177).
T1 sequence (P05177 whole entry): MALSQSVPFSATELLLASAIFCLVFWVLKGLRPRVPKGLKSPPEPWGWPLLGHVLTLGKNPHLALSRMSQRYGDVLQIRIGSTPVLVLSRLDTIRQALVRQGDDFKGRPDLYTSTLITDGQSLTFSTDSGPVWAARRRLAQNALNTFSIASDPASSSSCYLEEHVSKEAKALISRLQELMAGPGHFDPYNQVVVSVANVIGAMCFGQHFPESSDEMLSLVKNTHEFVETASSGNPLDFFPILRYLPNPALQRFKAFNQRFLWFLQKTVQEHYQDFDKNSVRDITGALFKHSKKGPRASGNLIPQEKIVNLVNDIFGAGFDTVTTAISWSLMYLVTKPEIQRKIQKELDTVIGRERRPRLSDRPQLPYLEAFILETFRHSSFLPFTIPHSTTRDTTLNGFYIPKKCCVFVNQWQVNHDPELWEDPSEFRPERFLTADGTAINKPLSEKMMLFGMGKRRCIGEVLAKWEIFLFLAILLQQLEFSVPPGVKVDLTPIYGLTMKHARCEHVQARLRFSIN
The series can be described thus: Inhibition of human microsomal CYP1A2 expressed in baculovirus infected BTI-TN-5B1-4 cells at 10 uM incubated for 30 mins by luciferase assay relative to control. The class given is ADME. A digest of the protocol:
(§1)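 CYP1A2, 2C9, 2C19, 2D6 and 3A4 in microsomes from baculovirus-infected insect cells, each with a P450-Glo luminogenic substrate. Inhibition read as loss of light; single-point at 10 μM, triplicate.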

Series [4] relates to Trypanosoma brucei. The series can be described thus: Potentiation of methotrexate-induced antitrypanosomal activity against Trypanosoma brucei Lister 427 bloodstream form at 10 uM after 72 hrs by resazurin dye-based assay. Type of series: functional.
Another series deals with hERG (KCNH2) (Homo sapiens, UniProt Q12809). In words: Inhibition of human ERG at 10 uM incubated for 2 hrs by fluorescence polarisation assay relative to control.
A further series has as its target CYP2C9 (Homo sapiens, UniProt P11712). The series can be described thus: Inhibition of human microsomal CYP2C9 expressed in baculovirus infected BTI-TN-5B1-4 cells at 10 uM incubated for 30 mins by luciferase assay relative to control. Type of series: ADME. Put shortly: as §1
A further series has as its target CYP2C19 (Homo sapiens, UniProt P33261). The series can be described thus: Inhibition of human microsomal CYP2C19 expressed in baculovirus infected BTI-TN-5B1-4 cells at 10 uM incubated for 30 mins by luciferase assay relative to control. The class given is ADME. Put shortly:
as §1

The next series deals with CYP2D6 (Homo sapiens, UniProt P10635). The series can be described thus: Inhibition of human microsomal CYP2D6 expressed in baculovirus infected BTI-TN-5B1-4 cells at 10 uM incubated for 30 mins by luciferase assay relative to control. The class given is ADME. A digest of the protocol:
as §1

A further series deals with CYP3A4 (Homo sapiens, UniProt P08684). In words: Inhibition of human microsomal CYP3A4 expressed in baculovirus infected BTI-TN-5B1-4 cells at 10 uM incubated for 30 mins by luciferase assay relative to control. The class given is ADME. Put shortly: as §1
The target of another series is Aurora kinase B (Homo sapiens, UniProt Q96GD4). In words: Inhibition of recombinant full-length human aurora B kinase expressed in baculovirus system at 10 uM using MBP as substrate incubated for 45 mins by ADP-glo kinase assay. The settings on record: probe MBP. Put shortly: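 Aurora B activity measured as ADP formation via coupled luciferase ADP-Glo luminescence; single-point at 10 μM, triplicate.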

Series [5] is described as follows: Cytotoxicity against human 786-O cells assessed as inhibition of mitochondrial viability at 10 uM after 6 hrs by CMXRos staining based assay relative to control. The class given is cell-based, 786-0. The settings on record: read-out: INH. A digest of the protocol:
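Mitochondrial toxicity monitored by MitoTracker Red CMXRos uptake and high-content imaging; compound at 10 μM, triplicate.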

A short description of series [6]: Cytotoxicity against human THP1 cells assessed as viable cells at 100 uM after 72 hrs by MTT assay relative to control. The class given is cell-based, THP-1. The settings on record: read-out: Activity. A digest of the protocol: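 THP-1-derived macrophages exposed to compounds for 72 h, tested at 100 μM or in dose-response; viability read by MTT colorimetric assay.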

A short description of series [7]: Cytotoxicity against human U2OS cells assessed as viable cells at 50 uM after 72 hrs by MTT assay relative to control. Type of series: cell-based. The settings on record: read-out: Activity.
Series [8] has as its target T2, Pteridine reductase, putative (Trypanosoma brucei) (UniProt Q581W1).
T2 sequence (whole entry): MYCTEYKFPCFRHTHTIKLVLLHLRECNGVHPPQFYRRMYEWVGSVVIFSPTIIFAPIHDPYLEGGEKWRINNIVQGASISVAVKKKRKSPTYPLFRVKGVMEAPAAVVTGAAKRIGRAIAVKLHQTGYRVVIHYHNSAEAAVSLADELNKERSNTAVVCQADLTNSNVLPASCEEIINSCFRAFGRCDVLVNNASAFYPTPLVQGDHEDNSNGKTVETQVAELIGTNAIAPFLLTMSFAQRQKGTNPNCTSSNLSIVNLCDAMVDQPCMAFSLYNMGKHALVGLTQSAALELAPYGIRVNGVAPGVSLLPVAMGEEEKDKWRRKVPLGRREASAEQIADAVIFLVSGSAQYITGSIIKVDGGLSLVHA
The series can be described thus: Inhibition of Trypanosoma brucei PTR1 at 50 uM using H2B as substrate in presence of NADPH by photometric analysis relative to control.

In series [9] the target is T3, Pteridine reductase 1 (Leishmania major) (UniProt Q01782).
T3 sequence (whole entry): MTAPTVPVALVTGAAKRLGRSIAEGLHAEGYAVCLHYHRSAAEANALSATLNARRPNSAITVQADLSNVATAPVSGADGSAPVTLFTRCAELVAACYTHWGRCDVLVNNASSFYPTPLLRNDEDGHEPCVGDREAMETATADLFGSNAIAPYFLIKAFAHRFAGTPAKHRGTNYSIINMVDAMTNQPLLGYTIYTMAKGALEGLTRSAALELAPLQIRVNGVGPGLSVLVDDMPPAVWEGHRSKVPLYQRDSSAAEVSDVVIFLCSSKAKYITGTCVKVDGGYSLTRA
In words: Inhibition of Leishmania major PTR1 at 50 uM using H2B as substrate in presence of NADPH by photometric analysis relative to control.

Series [10] is described as follows: Cytotoxicity against human A549 cells assessed as growth inhibition at 10 uM after 48 hrs by CellTiter-Glo assay relative to control; values are per cent of control. The settings on record: A549 cells.
A short description of series [11]: Cytotoxicity against human WI38 cells assessed as growth inhibition at 10 uM after 48 hrs by CellTiter-Glo assay relative to control; values are per cent of control. The settings on record: WI38 cells.

Activity calls are given as the source filed them. The rule behind the calls is not given here.

Sequence of CYP2C19 (P33261 whole entry): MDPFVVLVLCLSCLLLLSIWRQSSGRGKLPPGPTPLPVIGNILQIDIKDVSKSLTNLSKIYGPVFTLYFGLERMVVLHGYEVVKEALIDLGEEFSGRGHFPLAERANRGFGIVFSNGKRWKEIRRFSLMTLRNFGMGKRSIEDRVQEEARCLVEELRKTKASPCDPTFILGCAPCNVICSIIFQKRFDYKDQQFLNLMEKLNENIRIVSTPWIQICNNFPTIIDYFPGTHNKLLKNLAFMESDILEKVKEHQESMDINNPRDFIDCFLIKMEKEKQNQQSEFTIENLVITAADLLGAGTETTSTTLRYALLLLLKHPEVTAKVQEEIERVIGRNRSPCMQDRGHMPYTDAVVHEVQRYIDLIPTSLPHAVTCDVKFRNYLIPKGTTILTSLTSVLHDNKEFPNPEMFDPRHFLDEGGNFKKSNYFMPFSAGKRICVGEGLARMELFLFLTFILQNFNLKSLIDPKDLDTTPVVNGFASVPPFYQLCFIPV
Sequence of hERG (KCNH2) (Q12809 whole entry): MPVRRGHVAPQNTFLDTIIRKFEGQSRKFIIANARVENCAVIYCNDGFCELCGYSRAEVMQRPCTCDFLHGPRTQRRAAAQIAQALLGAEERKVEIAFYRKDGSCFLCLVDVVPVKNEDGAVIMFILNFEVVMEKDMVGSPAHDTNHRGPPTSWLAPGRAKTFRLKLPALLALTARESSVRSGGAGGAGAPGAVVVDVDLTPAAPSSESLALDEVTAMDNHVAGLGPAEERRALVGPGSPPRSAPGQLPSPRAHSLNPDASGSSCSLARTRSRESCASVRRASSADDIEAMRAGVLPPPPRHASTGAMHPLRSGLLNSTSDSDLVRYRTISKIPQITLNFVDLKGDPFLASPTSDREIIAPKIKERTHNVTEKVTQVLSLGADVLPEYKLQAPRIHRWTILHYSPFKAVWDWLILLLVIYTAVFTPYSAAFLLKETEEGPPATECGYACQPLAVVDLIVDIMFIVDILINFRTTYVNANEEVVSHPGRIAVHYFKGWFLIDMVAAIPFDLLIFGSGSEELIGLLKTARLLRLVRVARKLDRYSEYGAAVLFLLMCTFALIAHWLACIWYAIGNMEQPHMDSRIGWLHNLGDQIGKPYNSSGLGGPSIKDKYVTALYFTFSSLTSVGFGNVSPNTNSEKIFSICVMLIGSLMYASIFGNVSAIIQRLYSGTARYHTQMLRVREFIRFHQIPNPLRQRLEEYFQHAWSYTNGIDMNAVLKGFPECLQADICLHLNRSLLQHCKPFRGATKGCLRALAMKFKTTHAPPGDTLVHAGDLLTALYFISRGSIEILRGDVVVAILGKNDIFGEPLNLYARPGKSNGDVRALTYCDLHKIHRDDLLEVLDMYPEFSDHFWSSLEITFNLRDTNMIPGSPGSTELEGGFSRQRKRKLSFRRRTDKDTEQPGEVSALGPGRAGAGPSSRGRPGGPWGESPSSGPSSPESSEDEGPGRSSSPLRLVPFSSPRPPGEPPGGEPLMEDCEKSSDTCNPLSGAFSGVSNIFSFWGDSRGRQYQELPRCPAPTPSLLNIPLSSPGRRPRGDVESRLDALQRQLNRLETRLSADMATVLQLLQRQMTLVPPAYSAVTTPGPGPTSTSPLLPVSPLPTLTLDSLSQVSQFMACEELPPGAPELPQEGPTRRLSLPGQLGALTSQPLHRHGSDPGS
Sequence of CYP2D6 (P10635 whole entry): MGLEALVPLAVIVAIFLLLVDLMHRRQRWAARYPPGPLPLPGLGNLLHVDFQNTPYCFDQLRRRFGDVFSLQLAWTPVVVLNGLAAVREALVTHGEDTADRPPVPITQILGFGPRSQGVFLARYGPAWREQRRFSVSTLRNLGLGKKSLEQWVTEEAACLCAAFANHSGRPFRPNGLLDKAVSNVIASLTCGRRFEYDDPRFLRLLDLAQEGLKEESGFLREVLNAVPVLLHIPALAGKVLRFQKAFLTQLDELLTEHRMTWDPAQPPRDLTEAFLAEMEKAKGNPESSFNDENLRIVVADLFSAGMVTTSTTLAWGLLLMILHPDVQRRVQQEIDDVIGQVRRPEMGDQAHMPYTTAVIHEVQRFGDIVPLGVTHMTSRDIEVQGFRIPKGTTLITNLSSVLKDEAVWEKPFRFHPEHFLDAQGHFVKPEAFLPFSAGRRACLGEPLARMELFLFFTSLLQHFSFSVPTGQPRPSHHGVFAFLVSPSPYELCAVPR
Sequence of Aurora kinase B (Q96GD4 whole entry): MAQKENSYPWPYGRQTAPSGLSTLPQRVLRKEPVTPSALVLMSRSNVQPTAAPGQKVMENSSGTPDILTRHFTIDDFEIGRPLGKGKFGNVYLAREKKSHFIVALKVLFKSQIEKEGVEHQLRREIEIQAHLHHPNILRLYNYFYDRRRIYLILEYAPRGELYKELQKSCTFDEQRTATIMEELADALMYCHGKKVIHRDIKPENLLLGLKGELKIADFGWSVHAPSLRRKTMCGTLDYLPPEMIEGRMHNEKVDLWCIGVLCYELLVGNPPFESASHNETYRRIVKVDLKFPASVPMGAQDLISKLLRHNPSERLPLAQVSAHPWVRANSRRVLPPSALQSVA
Sequence of CYP2C9 (P11712 whole entry): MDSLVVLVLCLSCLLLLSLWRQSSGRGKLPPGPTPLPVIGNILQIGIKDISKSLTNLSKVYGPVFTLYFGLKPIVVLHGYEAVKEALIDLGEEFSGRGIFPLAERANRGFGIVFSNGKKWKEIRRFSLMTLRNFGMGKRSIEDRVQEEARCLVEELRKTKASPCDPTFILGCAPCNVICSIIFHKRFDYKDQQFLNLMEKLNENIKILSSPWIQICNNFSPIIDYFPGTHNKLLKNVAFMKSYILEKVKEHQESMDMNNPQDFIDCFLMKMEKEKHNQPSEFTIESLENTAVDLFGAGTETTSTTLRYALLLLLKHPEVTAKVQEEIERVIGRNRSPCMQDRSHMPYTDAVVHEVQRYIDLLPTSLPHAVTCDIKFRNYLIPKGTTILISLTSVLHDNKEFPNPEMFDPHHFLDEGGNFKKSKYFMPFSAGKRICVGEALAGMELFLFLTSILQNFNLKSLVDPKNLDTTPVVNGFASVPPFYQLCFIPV
Sequence of CYP3A4 (P08684 whole entry): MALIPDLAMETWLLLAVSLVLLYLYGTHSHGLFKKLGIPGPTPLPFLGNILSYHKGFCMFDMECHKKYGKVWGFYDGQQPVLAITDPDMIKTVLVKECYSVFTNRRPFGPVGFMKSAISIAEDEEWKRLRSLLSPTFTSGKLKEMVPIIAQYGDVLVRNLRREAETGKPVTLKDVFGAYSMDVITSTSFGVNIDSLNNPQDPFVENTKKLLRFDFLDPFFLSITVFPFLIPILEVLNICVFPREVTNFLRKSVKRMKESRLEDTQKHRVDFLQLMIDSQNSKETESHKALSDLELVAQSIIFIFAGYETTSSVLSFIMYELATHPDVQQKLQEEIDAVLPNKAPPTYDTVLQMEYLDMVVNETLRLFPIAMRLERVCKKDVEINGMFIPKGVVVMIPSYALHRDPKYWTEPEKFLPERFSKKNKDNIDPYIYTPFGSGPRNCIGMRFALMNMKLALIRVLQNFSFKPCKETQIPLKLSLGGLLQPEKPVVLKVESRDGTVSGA

In the case of `NC(=S)N/N=C/c1cccc(-c2ccccc2)c1`, the inhibition of growth at 50 µM in the series with Trypanosoma brucei [1] worked out at 0.9%; in the series with Leishmania infantum, 35.8%; in the series with Trypanosoma cruzi, 20.2%. Further, the Activity with Trypanosoma brucei [2] is on record as 28.5%; in the series on Trypanosoma brucei [3], 93.5%. Moreover, the inhibition at 0.5 h, 10 µM on CYP1A2 is 83.9%; at CYP2C9 it was 14.7%; against CYP2C19, -27.2%; at CYP2D6 it was 20.6%; against CYP3A4, 5.26%. Further, the PF with Trypanosoma brucei [4] is 1.77. Moreover, the inhibition at 2 h, 10 µM against hERG (KCNH2) amounted to 5.99%. For the same compound, the inhibition at 0.75 h, 10 µM on Aurora kinase B is -4.25%. Moreover, the cytotoxicity at 6 h, 10 µM in series [5] amounted to 4.4%. The viability at 72 h, 100 µM in series [6] came to 45.2%. In addition, in [7], the viability at 72 h, 50 µM was determined as 112%. For the same compound, the results for the inhibition in [8] and in series [9] were 9.25% and 3.5%, respectively. Also, the values for the cell growth (% of control) at 48 h, 10 µM in [10] and in series [11] were 110% and 111%, respectively.

Regarding `NC(=S)N/N=C/c1csc2ccccc12`, the inhibition of growth at 50 µM turned out to be 3.57% in the series with Trypanosoma brucei [1], 24.4% in the series on Leishmania infantum and 24.3% with Trypanosoma cruzi. Also, the Activity is given as 21% in the series with Trypanosoma brucei [2] and 52.33% in the series with Trypanosoma brucei [3]. Further, the inhibition at 0.5 h, 10 µM against CYP1A2 is 100%; against CYP2C9, 14.6%; at CYP2C19, -17.1%; against CYP2D6 it was 22.1%; against CYP3A4 it was 5.98%. Further, the PF in the series on Trypanosoma brucei [4] is on record as 1.16. Further, the inhibition at 2 h, 10 µM on hERG (KCNH2) was -5.27%. The inhibition at 0.75 h, 10 µM on Aurora kinase B was -4.29%. In addition, the cytotoxicity at 6 h, 10 µM in series [5] was determined as 12.6%. In addition, in series [6], the viability at 72 h, 100 µM was found to be 44.9%. In addition, the viability at 72 h, 50 µM in series [7] was found to be 152%. For the same compound, the results for the inhibition in series [8] and in series [9] were 3.09% and 4.9%, respectively. Besides, the cell growth (% of control) at 48 h, 10 µM was 101% in series [10] and 95.3% in series [11].

Consider `C/C(=N\NC(N)=S)c1ccc(O)cc1`, for which the “growth inhibition (GI)” value in the series with Trypanosoma brucei [1] was “inactive”. The figures for the inhibition of growth at 50 µM in the series with Leishmania infantum and with Trypanosoma cruzi were 23.9% and 37%, respectively. Moreover, the figures for the Activity in the series on Trypanosoma brucei [2] and in the series on Trypanosoma brucei [3] were 14.83% and 87.83%, respectively. Further, the inhibition at 0.5 h, 10 µM against CYP1A2 is -0.75%; at CYP2C9 it was -9.01%; against CYP2C19 it was -63.9%; on CYP2D6, -24.5%; against CYP3A4 it was -4.7%. Also, the PF with Trypanosoma brucei [4] was found to be 2.25. Also, the inhibition at 2 h, 10 µM against hERG (KCNH2) came to 3.53%. At Aurora kinase B, the inhibition at 0.75 h, 10 µM was -0.05%. Moreover, in series [5], the cytotoxicity at 6 h, 10 µM was found to be 5.9%. Further, in series [6], the viability at 72 h, 100 µM came out at 72.2%. Besides, in [7], the viability at 72 h, 50 µM is 90.2%. Moreover, the inhibition came out at 26.2% in series [8] and 7.77% in series [9]. Also, the cell growth (% of control) at 48 h, 10 µM is 126% in series [10] and 101% in series [11].

Regarding `COc1cc(/C=N/NC(N)=S)cc(OC)c1OC`, the inhibition of growth at 50 µM in the series on Trypanosoma brucei [1] is 0.21%; in the series on Leishmania infantum it was 7.19%. In the series with Trypanosoma cruzi, the “growth inhibition (GI)” value is “inactive”. For the same compound, the Activity in the series with Trypanosoma brucei [2] was determined as 2.67%; in the series with Trypanosoma brucei [3], 51.67%. For the same compound, the inhibition at 0.5 h, 10 µM is 15.1% on CYP1A2; -6.01% on CYP2C9; -28.1% at CYP2C19; -21% against CYP2D6; -30.2% against CYP3A4. Besides, the PF in the series with Trypanosoma brucei [4] turned out to be 1.92. Moreover, the inhibition at 2 h, 10 µM at hERG (KCNH2) was -1.36%. The inhibition at 0.75 h, 10 µM at Aurora kinase B is -17.7%. Besides, the cytotoxicity at 6 h, 10 µM in series [5] came to 4.79%. Also, the viability at 72 h, 100 µM in [6] worked out at 40.2%. Besides, the viability at 72 h, 50 µM in [7] amounted to 65.5%. Moreover, the inhibition is 2.13% in series [8] and 7.53% in series [9]. Moreover, the cell growth (% of control) at 48 h, 10 µM came to 140% in [10] and 111% in series [11].
